Each block holds one molecule with its values, some of them ahead of it. Activity calls are given as the source filed them. The calls are words filed in the database; no cut-off is given here.
Columns and labels:
Clostridioides difficile [1] = assay: Antibacterial activity against Clostridium difficile assessed as inhibition of bacterial viability at 3 to 50 uM after 24 hrs; assay type: functional, organism-based
Method in brief: (§1)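 Cultured anaerobically for 24 h at 37°C in supplemented BHI broth with a range of compound concentrations. Survivors counted by plating 10-fold serial dilutions. Detection limit 2 log CFU/ml. Compared against bacteria grown without compound.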

Clostridioides difficile [2] = assay: Antibacterial activity against Clostridium difficile assessed as inhibition of bacterial viability at 10 uM after 24 hrs relative to untreated control; assay type: functional; method in brief: as §1
Clostridioides difficile [3] = assay: Antibacterial activity against Clostridium difficile assessed induction of bacteriolysis at 30 uM after 26 hrs; assay type: functional, organism-based
Method in brief: (§2)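 Anaerobic cultures in supplemented BHI were incubated with compound (30 or 50 μM depending on compound) for 26 h at 37°C. OD600 was read at each time point to follow growth and lysis, compared with an untreated control.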

Clostridioides difficile [4] = assay: Antibacterial activity against Clostridium difficile assessed induction of bacteriolysis at 50 uM after 26 hrs; assay type: functional, organism-based; method in brief: as §2
Clostridioides difficile [5] = assay: Drug uptake in Clostridium difficile assessed as dansylated compound accumulation at cell surface by electron microscopy; assay type: ADME, organism-based
Method in brief: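 Bacteria treated with dansyl-labelled compound, fixed in 0.5% glutaraldehyde/2% paraformaldehyde at 4°C for 1 h without osmium, and embedded in Unicryl. Ultrathin sections blocked in 1.5% BSA, then rabbit anti-dansyl (1:100, 2 h, room temperature) and 10-nm gold anti-rabbit IgG (1:20, 30 min). Nonimmune serum used as negative control.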

Clostridioides difficile [6] = assay: Antibacterial activity against Clostridium difficile 1 assessed as inhibition of bacterial viability after 24 hrs; assay type: functional, organism-based
Method in brief: (§3)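 Four clinical isolates from pseudomembranous colitis patients, grown anaerobically at 37°C in BHI broth with 1% yeast extract and 0.1% L-cysteine. Broth cultures exposed 24 h to a range of compound concentrations (autoinducers at 50 μM). Viable counts made by plating 10-fold serial dilutions on sheep-blood Mueller-Hinton agar; n = 3.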

Clostridioides difficile [7] = assay: Antibacterial activity against Clostridium difficile 2 assessed as inhibition of bacterial viability after 24 hrs; assay type: functional, organism-based; method in brief: as §3
Clostridioides difficile [8] = assay: Antibacterial activity against Clostridium difficile 3 assessed as inhibition of bacterial viability after 24 hrs; assay type: functional, organism-based; method in brief: as §3
Clostridioides difficile [9] = assay: Antibacterial activity against Clostridium difficile 4 assessed as inhibition of bacterial viability after 24 hrs; assay type: functional, organism-based; method in brief: as §3
Clostridioides difficile [10] = assay: Antibacterial activity against Clostridium difficile assessed as induction of morphological changes at 50 uM after 30 mins by Gram staining; assay type: functional, organism-based
Method in brief: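 Bacteria grown 24 h at 37°C, pelleted at 5,000 rpm for 5 min, then exposed to compound at 50 μM for the stated time. Gram-stained and examined by light microscopy, compared with untreated cells.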

Clostridioides difficile [11] = assay: Antibacterial activity against Clostridium difficile assessed as induction of changes in cell surface structures by electron microscopy; assay type: functional, organism-based
Method in brief: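 Postfixed 1 h in 1% OsO4, ethanol-dehydrated and Epon-embedded. Surface structure of treated cells compared with control cells.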

Clostridioides difficile [12] = assay: Induction of lipid membranes composition changes in Clostridium difficile by NMR spectroscopy; assay type: functional, organism-based
Clostridioides difficile [13] = assay: Antibacterial activity against Clostridium difficile 1 assessed as inhibition of bacterial viability at 50 uM after 24 hrs; assay type: functional, organism-based
Method in brief: (§4)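 C. difficile clinical isolates from pseudomembranous colitis patients, grown anaerobically at 37°C in BHI broth with 1% yeast extract and 0.1% L-cysteine. Cultured 24 h with compound, then viable counts taken by plating serial 10-fold dilutions on Mueller-Hinton agar with 5% sheep blood. n = 3. Detection limit 2 log CFU/ml.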

Clostridioides difficile [14] = assay: Antibacterial activity against Clostridium difficile 2 assessed as inhibition of bacterial viability at 50 uM after 24 hrs; assay type: functional, organism-based; method in brief: as §4
Clostridioides difficile [15] = assay: Antibacterial activity against Clostridium difficile 3 assessed as inhibition of bacterial viability at 50 uM after 24 hrs; assay type: functional, organism-based; method in brief: as §4
Clostridioides difficile [16] = assay: Antibacterial activity against Clostridium difficile 4 assessed as inhibition of bacterial viability at 50 uM after 24 hrs; assay type: functional, organism-based; method in brief: as §4

SMILES: CCCCCCCCC/C(O)=C1\C(=O)CNC1=O
inhibition (Clostridioides difficile [1]): Active
fold change (FC) (Clostridioides difficile [2]): 100000
Activity (Clostridioides difficile [3]): Active

SMILES: CCCCCCCCC/C(O)=C1\C(=O)CN(C)C1=O
inhibition (Clostridioides difficile [1]): Active
Activity (Clostridioides difficile [3]): Active

Drug uptake (Clostridioides difficile [5]): Active
SMILES: CCCCCCCCC/C(O)=C1/C(=O)N[C@@H](C)C1=O
Activity (Clostridioides difficile [4]): Active
inhibition (Clostridioides difficile [1]): Active

Drug uptake (Clostridioides difficile [5]): Active
SMILES: CCCCCCCCC/C(O)=C1/C(=O)N[C@@H](CCO)C1=O
Activity (Clostridioides difficile [4]): Active
inhibition (Clostridioides difficile [6]): Dose-dependent effect
inhibition (Clostridioides difficile [7]): Dose-dependent effect
inhibition (Clostridioides difficile [8]): Dose-dependent effect
inhibition (Clostridioides difficile [9]): Dose-dependent effect
Activity (Clostridioides difficile [10]): Active
Activity (Clostridioides difficile [11]): Active
Activity (Clostridioides difficile [12]): Active

SMILES: CCC/C(O)=C1/C(=O)N[C@@H](CCO)C1=O
inhibition (Clostridioides difficile [1]): Active

SMILES: CCCC(=O)N[C@H]1CCOC1=O
inhibition (Clostridioides difficile [13]): inactive
inhibition (Clostridioides difficile [14]): inactive
inhibition (Clostridioides difficile [15]): inactive
inhibition (Clostridioides difficile [16]): inactive

SMILES: CCCCCCCCC/C(OC)=C1/C(=O)N[C@@H](CCO)C1=O
inhibition (Clostridioides difficile [1]): Active

Drug uptake (Clostridioides difficile [5]): Active
SMILES: CCCCCCCCC/C(O)=C1/C(=O)N[C@H](CCO)C1=O
Activity (Clostridioides difficile [4]): Active
inhibition (Clostridioides difficile [1]): Active

SMILES: CCCCCCCCCC(=O)CC(=O)N[C@H]1CCOC1=O
inhibition (Clostridioides difficile [13]): inactive
inhibition (Clostridioides difficile [14]): inactive
inhibition (Clostridioides difficile [15]): inactive
inhibition (Clostridioides difficile [16]): inactive
Activity (Clostridioides difficile [11]): inactive
Activity (Clostridioides difficile [12]): inactive

Source: ChEMBL document CHEMBL1212780, “Anti-Clostridium difficile potential of tetramic acid derivatives from Pseudomonas aeruginosa quorum-sensing autoinducers” (Antimicrob Agents Chemother, 2010)
